Laboratory results: ChEMBL document CHEMBL4014338, “Discovery of Small Molecules as Multi-Toll-like Receptor Agonists with Proinflammatory and Anticancer Activities” (J Med Chem, 2017)

Experiments:
Toll-like receptor 8 = target: T1, Toll-like receptor 8 (Homo sapiens, UniProt Q9NR97); assay: Agonist activity at human TLR8 expressed in HEK293 cells assessed as induction of NF-kB activation-mediated SEAP production after 24 hrs by HTS assay; type: cell-based
T1 sequence (Q9NR97 whole entry): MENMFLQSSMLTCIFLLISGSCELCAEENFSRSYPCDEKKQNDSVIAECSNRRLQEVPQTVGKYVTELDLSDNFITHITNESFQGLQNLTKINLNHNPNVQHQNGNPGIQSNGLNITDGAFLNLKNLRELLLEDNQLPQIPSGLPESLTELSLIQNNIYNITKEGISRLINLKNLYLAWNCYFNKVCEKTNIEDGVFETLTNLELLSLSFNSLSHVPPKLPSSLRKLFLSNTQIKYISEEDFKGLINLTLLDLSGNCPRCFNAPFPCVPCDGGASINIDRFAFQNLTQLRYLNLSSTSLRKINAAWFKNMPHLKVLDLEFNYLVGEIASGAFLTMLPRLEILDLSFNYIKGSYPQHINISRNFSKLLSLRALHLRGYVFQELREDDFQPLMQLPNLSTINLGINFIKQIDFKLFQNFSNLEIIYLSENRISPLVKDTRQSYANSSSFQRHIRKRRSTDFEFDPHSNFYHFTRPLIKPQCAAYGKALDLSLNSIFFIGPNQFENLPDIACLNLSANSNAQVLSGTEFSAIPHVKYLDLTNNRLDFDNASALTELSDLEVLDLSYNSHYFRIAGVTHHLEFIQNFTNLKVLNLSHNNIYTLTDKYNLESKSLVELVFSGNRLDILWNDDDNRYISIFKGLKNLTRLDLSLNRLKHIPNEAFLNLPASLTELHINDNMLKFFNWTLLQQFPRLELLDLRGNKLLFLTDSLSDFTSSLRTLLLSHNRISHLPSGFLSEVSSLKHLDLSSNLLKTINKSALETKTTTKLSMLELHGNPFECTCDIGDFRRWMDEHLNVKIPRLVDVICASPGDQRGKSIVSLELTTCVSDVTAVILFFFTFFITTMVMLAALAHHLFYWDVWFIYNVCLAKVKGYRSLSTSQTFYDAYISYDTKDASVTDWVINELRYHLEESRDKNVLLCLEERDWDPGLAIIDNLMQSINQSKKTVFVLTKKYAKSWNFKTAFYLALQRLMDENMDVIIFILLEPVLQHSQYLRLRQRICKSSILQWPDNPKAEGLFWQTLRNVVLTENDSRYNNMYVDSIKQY
Outline: (§1)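 HEK293 cells stably expressing human TLR8 or TLR9 plus an NF-κB-inducible SEAP reporter, seeded at 5 × 10^4 cells/well for 24 h, then treated for 24 h. Supernatant incubated with QUANTI-Blue at 37 °C for 1 h and OD read at 620 nm. Positive controls were R848 (TLR8) and ODN2006 (TLR9). EC50 reported as mean ± SD.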

Toll-like receptor 5 = Toll-like receptor 5 (Homo sapiens, UniProt O60602); assay: Agonist activity at human TLR5 expressed in HEK293 cells assessed as induction of NF-kB activation-mediated SEAP production after 24 hrs by HTS assay; type: cell-based
Chain of Toll-like receptor 5 (O60602 whole entry): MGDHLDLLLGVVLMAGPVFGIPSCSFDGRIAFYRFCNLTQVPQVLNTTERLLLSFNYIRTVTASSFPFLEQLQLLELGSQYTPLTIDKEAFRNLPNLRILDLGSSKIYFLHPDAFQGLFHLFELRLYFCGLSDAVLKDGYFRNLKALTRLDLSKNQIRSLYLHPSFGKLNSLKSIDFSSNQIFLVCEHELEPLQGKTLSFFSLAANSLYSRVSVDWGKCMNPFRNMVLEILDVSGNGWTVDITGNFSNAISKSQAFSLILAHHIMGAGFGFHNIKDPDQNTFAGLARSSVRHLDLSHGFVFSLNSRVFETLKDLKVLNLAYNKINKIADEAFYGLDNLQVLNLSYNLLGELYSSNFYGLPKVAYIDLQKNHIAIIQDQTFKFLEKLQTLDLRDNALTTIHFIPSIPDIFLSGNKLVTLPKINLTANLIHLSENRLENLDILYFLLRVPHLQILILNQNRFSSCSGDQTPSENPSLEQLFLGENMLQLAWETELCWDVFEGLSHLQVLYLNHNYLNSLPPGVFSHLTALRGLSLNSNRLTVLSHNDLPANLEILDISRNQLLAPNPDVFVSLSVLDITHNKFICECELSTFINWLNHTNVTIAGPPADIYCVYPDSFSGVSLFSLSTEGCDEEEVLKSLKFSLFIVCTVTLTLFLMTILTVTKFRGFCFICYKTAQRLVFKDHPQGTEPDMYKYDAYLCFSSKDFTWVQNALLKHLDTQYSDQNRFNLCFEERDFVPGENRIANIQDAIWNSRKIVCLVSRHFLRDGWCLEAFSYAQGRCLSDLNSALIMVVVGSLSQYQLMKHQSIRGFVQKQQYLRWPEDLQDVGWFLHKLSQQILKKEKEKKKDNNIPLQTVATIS
Outline: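 Stable HEK293 lines expressing a single hTLR plus a SEAP reporter, grown in DMEM/10% FBS with selective antibiotics. Seeded at 5 × 10^4 cells/well for 24 h at 37 °C, then treated 24 h. Supernatant mixed with QUANTI-Blue, 1 h at 37 °C, OD 620 nm. Cognate agonists: Pam3CSK4 (TLR2), poly I:C (TLR3), LPS (TLR4), FLA-BS (TLR5), R848 (TLR7). EC50 as mean ± SD.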

[1] = target: Toll-like receptor 3/8/9 (Homo sapiens) (UniProt O15455+Q9NR96+Q9NR97); assay: Agonist activity at TLR3/TLR8/TLR9 in human THP1 cells assessed as increase in TNFalpha production after 24 hrs by ELISA; type: cell-based
Chain of Toll-like receptor 3/8/9 (Homo sapiens) (O15455 whole entry, looked up, one chain of several): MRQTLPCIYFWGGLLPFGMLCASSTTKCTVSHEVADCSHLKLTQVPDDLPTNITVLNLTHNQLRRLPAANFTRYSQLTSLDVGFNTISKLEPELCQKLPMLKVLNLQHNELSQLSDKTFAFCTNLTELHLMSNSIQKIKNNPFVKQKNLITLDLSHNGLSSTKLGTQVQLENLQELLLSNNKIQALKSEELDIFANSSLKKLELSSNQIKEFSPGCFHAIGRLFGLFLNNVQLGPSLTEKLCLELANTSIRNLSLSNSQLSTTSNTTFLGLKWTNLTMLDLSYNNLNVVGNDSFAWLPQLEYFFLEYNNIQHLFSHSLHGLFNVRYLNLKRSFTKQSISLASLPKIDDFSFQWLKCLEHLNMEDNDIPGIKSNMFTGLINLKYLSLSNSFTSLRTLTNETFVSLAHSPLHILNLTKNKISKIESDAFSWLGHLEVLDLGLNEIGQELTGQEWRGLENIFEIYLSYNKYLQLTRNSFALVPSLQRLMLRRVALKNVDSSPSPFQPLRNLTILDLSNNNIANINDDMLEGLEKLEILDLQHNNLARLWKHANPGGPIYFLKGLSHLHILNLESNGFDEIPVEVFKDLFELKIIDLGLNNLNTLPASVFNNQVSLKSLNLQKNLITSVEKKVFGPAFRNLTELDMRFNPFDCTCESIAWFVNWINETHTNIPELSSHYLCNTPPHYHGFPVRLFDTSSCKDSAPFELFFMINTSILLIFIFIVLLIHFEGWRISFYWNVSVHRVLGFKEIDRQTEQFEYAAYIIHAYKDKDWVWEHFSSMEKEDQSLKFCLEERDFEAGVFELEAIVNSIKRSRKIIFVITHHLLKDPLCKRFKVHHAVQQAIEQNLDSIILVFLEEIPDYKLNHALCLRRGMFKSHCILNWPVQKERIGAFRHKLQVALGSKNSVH
Outline: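 THP-1 cells (1.5 × 10^6/well) in RPMI 1640 with 10% FBS, differentiated with PMA (20 nM) for 2 days, then 24 h in fresh medium; nonadherent cells removed. Compound added at indicated concentrations for 24 h. Supernatant TNF-α measured by ELISA. Reference ligands were poly I:C, R848 and CpG ODN2006.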

Toll-like receptor 9 = target: T2, Toll-like receptor 9 (Homo sapiens, UniProt Q9NR96); assay: Agonist activity at human TLR9 expressed in HEK293 cells assessed as induction of NF-kB activation-mediated SEAP production after 24 hrs by HTS assay; type: cell-based; outline: as §1
T2 sequence (Q9NR96 whole entry): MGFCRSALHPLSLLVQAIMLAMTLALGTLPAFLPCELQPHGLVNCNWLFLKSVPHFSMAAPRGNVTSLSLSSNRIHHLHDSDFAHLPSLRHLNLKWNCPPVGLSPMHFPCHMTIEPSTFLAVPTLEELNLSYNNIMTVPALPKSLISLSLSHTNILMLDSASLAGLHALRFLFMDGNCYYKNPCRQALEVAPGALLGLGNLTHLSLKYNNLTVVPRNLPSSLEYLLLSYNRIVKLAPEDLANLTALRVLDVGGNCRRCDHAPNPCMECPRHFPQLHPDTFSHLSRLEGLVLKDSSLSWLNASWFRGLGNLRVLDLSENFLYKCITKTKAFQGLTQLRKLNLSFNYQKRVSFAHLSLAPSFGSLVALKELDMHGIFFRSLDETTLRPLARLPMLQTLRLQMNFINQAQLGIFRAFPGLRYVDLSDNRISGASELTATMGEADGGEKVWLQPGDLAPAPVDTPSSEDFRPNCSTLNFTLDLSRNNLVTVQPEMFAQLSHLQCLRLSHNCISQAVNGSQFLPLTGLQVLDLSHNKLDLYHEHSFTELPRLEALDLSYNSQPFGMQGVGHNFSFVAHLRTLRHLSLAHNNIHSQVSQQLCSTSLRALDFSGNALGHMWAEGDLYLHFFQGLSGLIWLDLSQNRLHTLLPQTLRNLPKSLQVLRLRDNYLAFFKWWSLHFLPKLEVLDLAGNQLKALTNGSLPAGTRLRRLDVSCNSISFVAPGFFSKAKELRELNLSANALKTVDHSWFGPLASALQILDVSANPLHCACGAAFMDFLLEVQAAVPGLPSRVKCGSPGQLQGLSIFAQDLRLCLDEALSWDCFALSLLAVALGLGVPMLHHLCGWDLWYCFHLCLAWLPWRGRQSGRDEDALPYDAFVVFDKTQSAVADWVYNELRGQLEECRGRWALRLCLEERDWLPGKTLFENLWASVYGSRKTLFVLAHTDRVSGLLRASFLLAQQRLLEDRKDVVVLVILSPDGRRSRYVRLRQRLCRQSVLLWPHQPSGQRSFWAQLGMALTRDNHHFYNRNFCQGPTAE

HeLa [2] = assay: Cell cycle arrest in human HeLa cells assessed as accumulation at S phase after 24 hrs by propidium iodide staining based flow cytometry; type: functional
HeLa [3] = assay: Cell cycle arrest in human HeLa cells assessed as accumulation at G0/G1 phase at 20 uM after 24 hrs by propidium iodide staining based flow cytometry (reference value: 52%); type: functional
HeLa [4] = assay: Cell cycle arrest in human HeLa cells assessed as accumulation at G2/M phase at 20 uM after 24 hrs by propidium iodide staining based flow cytometry (reference value: 17%); type: functional

`O=[N+]([O-])c1ccc(COc2cc3c(cc2OCc2ccc([N+](=O)[O-])cc2)OC2(C=C3)CCOCC2)cc1` was tested, and the EC50 (Toll-like receptor 8) was 13.4 µM, the EC50 (Toll-like receptor 5) was > 100 µM and the Activity [1] was “Dose-dependent effect”. For the same compound, the EC50 (Toll-like receptor 9) was 5.66 µM, the Activity (HeLa [2]) was “Dose-dependent effect” and the Activity (HeLa [3]) was 43%. The Activity (HeLa [4]) was 20%.
